Assay results published in ChEMBL document CHEMBL4351017, “Selenocoumarins as new multitarget antiproliferative agents: Synthesis, biological evaluation and in silico calculations” (Eur J Med Chem, 2019).
Each block holds one compound with its values, some of them ahead of it. Activity calls are given as the source filed them. No cut-off for these calls is given here.

Assays:
[1] = test system: A549; experiment: Antiproliferative activity against human A549 cells assessed as growth inhibition measured after 48 hrs by sulforhodamine B assay; type: functional; settings: A549, 48 h
Method in brief: (§1)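 NCI protocol with minor modifications. DMSO stocks at 40 mM. Cells exposed for 48 h to serial decimal dilutions, 0.001–100 µM. GI50 in µM from at least two independent experiments, with SD.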

[2] = test system: HBL-100; experiment: Antiproliferative activity against human HBL100 cells assessed as growth inhibition measured after 48 hrs by sulforhodamine B assay; type: functional; settings: HBL-100, 48 h; method in brief: as §1
[3] = test system: HeLa; experiment: Antiproliferative activity against human HeLa cells assessed as growth inhibition measured after 48 hrs by sulforhodamine B assay; type: functional; method in brief: as §1
[4] = test system: T47D; experiment: Antiproliferative activity against human T47D cells assessed as growth inhibition measured after 48 hrs by sulforhodamine B assay; type: functional; method in brief: as §1
[5] = test system: WiDr; experiment: Antiproliferative activity against human WiDr cells assessed as growth inhibition measured after 48 hrs by sulforhodamine B assay; type: functional; method in brief: as §1
[6] = Cytotoxicity against human hTERT-BJ cells assessed as growth inhibition measured after 48 hrs by sulforhodamine B assay; type: cell-based; settings: hTERT-BJ cells
Method in brief: as §1, with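 “modifications. Human tumour lines or fibroblasts in RPMI 1640 with 1 mM glutamine, 5% FBS and antibiotics, 37 °C, 5% CO2, low passage.” for “modifications.”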

[7] = test system: SW1573; experiment: Antiproliferative activity against human SW1573 cells incubated for 48 hrs in presence of P-gp and CYP3A4/5 inhibitor verapamil by sulforhodamine B assay; type: functional; settings: SW1573, 48 h
Method in brief: (§2)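 Wild-type and P-gp-overexpressing SW1573 cells were grown in RPMI 1640 with 1 mM glutamine, 5% FBS and antibiotics at 37 °C. Cells were exposed for 48 h to serial decimal dilutions, 0.001–100 µM, with or without 10 µM verapamil. GI50 values come from at least two independent experiments, with SD.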

[8] = test system: SW1573; experiment: Antiproliferative activity against human SW1573 cells over-expressing P-gp incubated for 48 hrs in presence of P-gp and CYP3A4/5 inhibitor verapamil by sulforhodamine B assay; type: functional; settings: SW1573, 48 h; method in brief: as §2
[9] = test system: SW1573; experiment: (§3) Resistance factor, ratio of GI50 for antiproliferative activity against human SW1573 cells over-expressing P-gp incubated for 48 hrs in presence of P-gp and CYP3A4/5 inhibitor verapamil by sulforhodamine assay to GI50 for antiproliferative activity against human SW1573 cells incubated for 48 hrs in presence of P-gp and CYP3A4/5 inhibitor verapamil by sulforhodamine B assay; type: functional
Method in brief: (§4)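 Resistance factor: GI50 in SW1573/PGP divided by GI50 in wild-type SW1573. Both came from 48 h exposure, with or without 10 µM verapamil. GI50 values are from at least two independent experiments.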

[10] = test system: SW1573; experiment: Antiproliferative activity against human SW1573 cells incubated for 48 hrs in absence of P-gp and CYP3A4/5 inhibitor verapamil by sulforhodamine B assay; type: functional; settings: SW1573, 48 h; method in brief: as §2
[11] = test system: SW1573; experiment: Antiproliferative activity against human SW1573 cells over-expressing P-gp incubated for 48 hrs in absence of P-gp and CYP3A4/5 inhibitor verapamil by sulforhodamine B assay; type: functional; settings: SW1573, 48 h; method in brief: as §2
[12] = test system: SW1573; experiment: as §3, with “hrs in absence of P-gp” for “hrs in presence of P-gp”, “by sulforhodamine B assay to” for “by sulforhodamine assay to”; type: functional; method in brief: as §4
[13] = test system: HeLa; experiment: Anticancer activity against human HeLa cells assessed as increase in ROS production at 10 uM measured after 48 hrs by ROS-GloTM H2O2 assay; type: functional, cell-based
Method in brief: (§5)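 HeLa cells in RPMI 1640 with 1 mM glutamine, 5% FBS and antibiotics, 37 °C, 5% CO2. Exposed to compound at 1 or 10 µM for 48 h. ROS (H2O2) read with a non-lytic, HRP-free luminescent kit per the manufacturer.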

[14] = Selectivity index, ratio of GI50 for Cytotoxicity against human hTERT-BJ cells to ratio of GI50 for antiproliferative activity against human A549 cells; type: toxicity, cell-based; settings: hTERT-BJ cells versus A549 cells, read-out: RatioGI50
[15] = Selectivity index, ratio of GI50 for Cytotoxicity against human hTERT-BJ cells to ratio of GI50 for antiproliferative activity against human HBL100 cells
[16] = Selectivity index, ratio of GI50 for Cytotoxicity against human hTERT-BJ cells to ratio of GI50 for antiproliferative activity against human HeLa cells; type: toxicity, cell-based; settings: hTERT-BJ cells versus HeLa cells, read-out: RatioGI50
[17] = Selectivity index, ratio of GI50 for Cytotoxicity against human hTERT-BJ cells to ratio of GI50 for antiproliferative activity against human T47D cells; type: toxicity, cell-based; settings: hTERT-BJ cells versus T47D cells, read-out: RatioGI50
[18] = Selectivity index, ratio of GI50 for Cytotoxicity against human hTERT-BJ cells to ratio of GI50 for antiproliferative activity against human WiDr cells; type: toxicity, cell-based; settings: hTERT-BJ cells versus WiDr cells, read-out: RatioGI50
[19] = test system: HeLa; experiment: Anticancer activity against human HeLa cells assessed as increase in ROS production at 1 uM measured after 48 hrs by ROS-GloTM H2O2 assay; type: functional, cell-based; method in brief: as §5
[20] = test system: T47D; experiment: Potency index, ratio of GI50 for CDDP to test compound GI50 for antiproliferative activity against human T47D cells; type: functional
[21] = test system: WiDr; experiment: Potency index, ratio of GI50 for CDDP to test compound GI50 for antiproliferative activity against human WiDr cells; type: functional

Structure (SMILES): Cc1cc(=O)oc2cc(N=C=[Se])ccc12
GI50 [1]: 3.6 µM
GI50 [2]: 5 µM
GI50 [3]: 12 µM
GI50 [4]: 3.6 µM
GI50 [5]: 4.8 µM
GI50 at 48 h [6]: 50 µM
GI50 [7]: 29 µM
GI50 [8]: 24 µM
RatioGI50 [9]: 0.9
GI50 [10]: 27 µM
GI50 [11]: 29 µM
RatioGI50 [12]: 1.1
Activity [13]: Active
selectivity ratio [14]: ≤ 14
RatioGI50 [15]: <=14
selectivity ratio [16]: ≤ 14
selectivity ratio [17]: ≤ 14
selectivity ratio [18]: ≤ 14

Structure (SMILES): CCCCNC(=[Se])Nc1ccc2c(C)cc(=O)oc2c1
GI50 [1]: 3 µM
GI50 [2]: 2.3 µM
GI50 [3]: 5.2 µM
GI50 [4]: 2.9 µM
GI50 [5]: 3.8 µM
GI50 at 48 h [6]: 3.1 µM
GI50 [7]: 2.7 µM
GI50 [8]: 2 µM
RatioGI50 [9]: 0.7
Activity [19]: Active
GI50 [10]: 3 µM
GI50 [11]: 2.3 µM
RatioGI50 [12]: 0.8
RatioGI50 [20]: <=6
RatioGI50 [21]: <=6

Structure (SMILES): CCCOC(=[Se])Nc1ccc2c(C)cc(=O)oc2c1
GI50 [1]: 37 µM
GI50 [2]: 34 µM
GI50 [3]: 23 µM
GI50 [4]: 41 µM
GI50 [5]: 42 µM
GI50 at 48 h [6]: 33 µM
GI50 [7]: 12 µM
GI50 [8]: 35 µM
RatioGI50 [9]: 3
GI50 [10]: 16 µM
GI50 [11]: 32 µM
RatioGI50 [12]: 2
Activity [13]: Active

GI50 [7]: 0.0016 µM
GI50 [8]: 0.0042 µM
GI50 [10]: 0.0015 µM
GI50 [11]: 0.196 µM
Structure (SMILES): CC(=O)O[C@H]1C(=O)[C@@]2(C)[C@H]([C@H](OC(=O)c3ccccc3)[C@]3(O)C[C@H](OC(=O)[C@H](O)[C@@H](NC(=O)c4ccccc4)c4ccccc4)C(C)=C1C3(C)C)[C@]1(OC(C)=O)CO[C@@H]1C[C@@H]2O [PACLITAXEL]
RatioGI50 [9]: 3

Structure (SMILES): COC(=[Se])Nc1ccc2c(C)cc(=O)oc2c1
GI50 [1]: > 100 µM
GI50 [2]: > 100 µM
GI50 [3]: 78 µM
GI50 [4]: > 100 µM
GI50 [5]: > 100 µM

GI50 [7]: 0.0008 µM
GI50 [8]: 0.001 µM
GI50 [10]: 0.0009 µM
GI50 [11]: 2.05 µM
Structure (SMILES): CC[C@]1(O)C[C@@H]2CN(CCc3c([nH]c4ccccc34)[C@@](C(=O)OC)(c3cc4c(cc3OC)N(C)[C@H]3[C@@](O)(C(=O)OC)[C@H](OC(C)=O)[C@]5(CC)C=CCN6CC[C@]43[C@@H]65)C2)C1 [VINBLASTINE]
RatioGI50 [9]: 1
